Assay [1] relates to CHO. The assay is described as follows: Cellular uptake of conjugates in CHO cells at a concentration of 10 uM (+/-15% SEM). Conditions: Cricetulus griseus. The format is functional, cell-based. In a few lines:
(§1)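 Conjugates added 24 h after seeding (1 × 10^5 cells/mL, RPMI 1640 with 10% FCS and 2 mM aminoguanidine; proline added for CHO-MG) and left for 24 h. Cells were washed in 0.14 M NaCl, sonicated in 0.2 N HClO4/2 M NaCl and held 16 h at 4 °C. Conjugate in the supernatant was measured by fluorimetry against standards and expressed per mg protein (Folin). Mean of three determinations (±15%).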

Assay [2] deals with CHO. The assay is described as follows: Cellular uptake of conjugates in CHO cells at a concentration of 2.5 uM (+/-15% SEM). The format is functional, cell-based. Particulars: Cricetulus griseus. In a few lines: as §1
Assay [3] has as its system CHO-MG. Put plainly: In vitro 50% cell growth inhibition by the compound in CHO-MG cells (control). The assay is classed as functional, cell-based. Particulars: Cricetulus griseus. The procedure, abridged:
(§2)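 CHO or CHO-MG cells were trypsinized and plated singly at 2 × 10^3 cells/mL in RPMI 1640/10% FCS with 2 mM aminoguanidine (proline for CHO-MG). Conjugates were added after overnight incubation, with 48 h exposure. Growth was read by MTT formazan absorbance at 540 nm relative to untreated controls. The value is the concentration giving 25% or 50% growth inhibition.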

For assay [4], the system named is CHO-MG. The assay is described as follows: Cellular uptake of conjugates in CHO-MG cells at a concentration of 10 uM (+/-15% SEM). The format is functional, cell-based. Particulars: Cricetulus griseus. The procedure, abridged:
as §1

Assay [5] concerns CHO-MG. The assay is described as follows: Cellular uptake of conjugates in CHO-MG cells at a concentration of 2.5 uM (+/-15% SEM). The format is functional, cell-based. Conditions: Cricetulus griseus. In a few lines: as §1
Assay [6] concerns CHO. Put plainly: In vitro 50% cell growth inhibition by the compound in CHO cells (control). Particulars: Cricetulus griseus. The assay is classed as functional, cell-based. In a few lines: as §2
In assay [7] the test system is L1210. The assay is described as follows: In vitro 50% cell growth inhibition by the compound in L1210 cells. The format is functional, cell-based. Particulars: Mus musculus. In a few lines:
(§3)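 L1210 cells were seeded at 5 × 10^4 cells/mL with conjugate added at seeding, in medium with 2 mM aminoguanidine, for 48 h exposure. Growth was measured by MTT absorbance at 540 nm relative to untreated controls.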

The test system of assay [8] is L1210. The assay is described as follows: In vitro 50% cell growth inhibition by the compound in L1210 cells (control) with 5 mM DFMO addition. The format is functional, cell-based. Particulars: Mus musculus. In a few lines:
(§4)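 L1210 cells were seeded at 5 × 10^4 cells/mL, and conjugate plus 5 mM DFMO were added at seeding with 2 mM aminoguanidine present. After 48 h, growth was read by MTT at 540 nm relative to DFMO-only controls.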

Assay [9] concerns L1210. Put plainly: In vitro 25% cell growth inhibition by the compound in L1210 cells. The assay is classed as functional. Particulars: Mus musculus. The procedure, abridged: as §3
Assay [10] deals with L1210. The assay is described as follows: In vitro 25% cell growth inhibition by the compound in L1210 cells with 5 mM DFMO addition. The format is functional. Conditions: Mus musculus. The procedure, abridged: as §4
For assay [11], the system named is L1210. Put plainly: Inhibition of [14C]SPD uptake by the compound in 5 min initial rate transport assay in L1210 cells. The format is functional, cell-based, Mus musculus.
The subject of assay [12] is L1210. The assay is described as follows: Cellular uptake of conjugates in L1210 cells (control) at a concentration of 10 uM (+/-15% SEM). Conditions: Mus musculus. The assay is classed as functional, cell-based. In a few lines: (§5)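 L1210 cells were seeded at 2 × 10^5 cells/mL with conjugate added at seeding, in medium containing 2 mM aminoguanidine, and cultured 24 h. Washed cells were extracted in 0.2 N HClO4/2 M NaCl for 16 h at 4 °C. Intracellular conjugate was quantified by fluorimetry and expressed as nmol/mg protein. Mean of three determinations (±15%).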

Assay [13] deals with L1210. Put plainly: Cellular uptake of conjugates in L1210 cells (control) at a concentration of 5 uM (+/-15% SEM). Conditions: Mus musculus. The format is functional, cell-based. The procedure, abridged: as §5
In assay [14] the test system is L1210. The assay is described as follows: Cellular uptake of conjugates in L1210 cells in presence of 500 uM SPD at a concentration of 10 uM (+/-15% SEM). The format is functional, cell-based. Particulars: Mus musculus. The procedure, abridged:
(§6)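 Same as the L1210 uptake assay: seeded at 2 × 10^5 cells/mL, conjugate plus 500 μM spermidine added together at seeding, 24 h exposure. Extraction in HClO4/NaCl, fluorimetric quantitation, normalized to protein. Mean of three determinations (±15%).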

For assay [15], the system named is L1210. Put plainly: Cellular uptake of conjugates in L1210 cells in presence of 500 uM SPD at a concentration of 5 uM (+/-15% SEM). The format is functional, cell-based. Conditions: Mus musculus. In a few lines: as §6
The subject of assay [16] is L1210. Put plainly: Cellular uptake of conjugates in L1210 cells pretreated with 5 mM DFMO at a concentration of 10 uM (+/-15% SEM). The assay is classed as functional, cell-based. Particulars: Mus musculus. The procedure, abridged:
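L1210 cells were seeded at 10^5 cells/mL in medium with 5 mM DFMO, and conjugates were added 24 h later. Cells were harvested after a further 24 h, extracted in 0.2 N HClO4/2 M NaCl and assayed by fluorimetry, expressed per mg protein. Mean of three determinations (±15%).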

Another assay concerns Nucleic Acid. Put plainly: Drug concentration required to produce 50% inhibition of fluorescence bound ethidium to CT-DNA (1.26:1) (+/-SEM 5%). Conditions: Bos taurus. The assay is classed as functional. In a few lines:
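Ethidium displacement: 1 μM CT-DNA with 1.26 μM ethidium bromide; conjugate stock added serially. Fluorescence was read at excitation 546 nm and emission 595 nm. The value is the conjugate concentration cutting DNA-bound ethidium fluorescence by 50%. Mean of three determinations (±5%).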

Assay [17] in a line: Ratio of cellular uptake in CHO cells to that of CHO-MG cells at 10 uM. The assay is classed as functional.
Assay [18] is described as follows: Ratio of cellular uptake in CHO cells to that of CHO-MG cells at 2.5 uM. The assay is classed as functional.

Each structure is given as a SMILES string.

Usually IC50 stands for the concentration at which inhibition is half-maximal. Higher therefore signals a need for much substance. One may read the IC25 as the concentration needed for an effect of 25%. A word on the Ki: it is a dissociation constant, usually derived from enzyme kinetics or from competition with a known ligand. Low readings indicate higher affinity, high ones lower affinity. As to `Cl.NCCCNCCCCNCCCNCCCNC(=O)c1c2ccccc2nc2ccccc12`, the Uptake (nM (mg of protein)-1) stood at 0.1 in the assay with CHO [1]; 0.014 in the assay with CHO [2]; 0.108 with CHO-MG [4]; 0.017 with CHO-MG [5]; 0.239 in the assay on L1210 [12]; 0.086 in the assay with L1210 [13]. The Uptake (nM (mg of protein)-1) is 0.221 with L1210 [14], 0.073 in the assay on L1210 [15] and 0.587 in the assay with L1210 [16]. The IC50 turned out to be 35 µM with CHO-MG [3], 30 µM in the assay with CHO [6], 43 µM in the assay with L1210 [7] and 2.2 µM in the assay on L1210 [8]. Besides, the IC25 amounted to 22 µM with L1210 [9] and 0.09 µM in the assay on L1210 [10]. This compound gave a Ki in the assay on L1210 [11] of 0.097 µM. Moreover, the Concentration for 50% ethidium displacement from DNA (C50) in the assay on Nucleic Acid came to 120 nM. Besides, the Ratio came to 0.93 in assay [17] and 0.83 in [18].

For the origin of these results see ChEMBL document CHEMBL1135644, “Effect of spermine conjugation on the cytotoxicity and cellular transport of acridine” (J Med Chem, 2002).
